≈ marks a conversion by molar mass, not a printed value.
Columns and labels:
Assay type in all cases: functional
Streptococcus pneumoniae [1] = test: Antibacterial activity against erythromycin-resistant Streptococcus pneumoniae B1 expressing ermB gene by broth microdilution method
Procedure, shortened: (§1)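 Broth microdilution per NCCL recommendation, read as minimal inhibitory concentration, run alongside azithromycin and clarithromycin references. Strains: S. pneumoniae B1 (erythromycin-resistant, ermB), A22072 (erythromycin-resistant, mefA), AB11 (erythromycin-resistant, erm and mef); S. aureus ATCC29213 ([…]); S. epidermidis clinical isolate (penicillin-resistant, not characterized).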

Escherichia coli = test: Antibacterial activity against penicillin-susceptible Escherichia coli ATCC 25922 by broth microdilution method
Procedure, shortened: (§2)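 MICs were determined in vitro by broth microdilution following the NCCL-recommended method. Azithromycin and clarithromycin were run alongside as reference antibiotics on the same strain panel.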

Streptococcus pneumoniae [2] = test: Antibacterial activity against erythromycin-resistant Streptococcus pneumoniae AB11 expressing ermB/mefA genes by broth microdilution method; procedure, shortened: as §1
Pseudomonas aeruginosa = test: Antibacterial activity against penicillin-susceptible Pseudomonas aeruginosa ATCC 27853 by broth microdilution method; procedure, shortened: as §2
Staphylococcus aureus [3] = test: Antibacterial activity against erythromycin-susceptible Staphylococcus aureus ATCC 25923 by broth microdilution method; procedure, shortened: as §2
Bacillus subtilis = test: Antibacterial activity against erythromycin/penicillin-susceptible Bacillus subtilis ATCC 9372 by broth microdilution method; procedure, shortened: as §2
Streptococcus pyogenes [4] = test: Antibacterial activity against erythromycin-resistant Streptococcus pyogenes R1 clinical isolate by broth microdilution method
Streptococcus pyogenes [5] = test: Antibacterial activity against erythromycin-susceptible Streptococcus pyogenes clinical isolate by broth microdilution method; procedure, shortened: as §2
[6] = system: Staphylococcus epidermidis; test: Antibacterial activity against penicillin-resistant Staphylococcus epidermidis clinical isolate by broth microdilution method; procedure, shortened: as §1
Streptococcus pneumoniae [7] = test: Antibacterial activity against erythromycin-resistant Streptococcus pneumoniae A22072 expressing mefA gene by broth microdilution method; procedure, shortened: as §1
Staphylococcus aureus [8] = test: Antibacterial activity against […] Staphylococcus aureus ATCC 29213 by broth microdilution method; procedure, shortened: as §1
Streptococcus pneumoniae [9] = test: Potency index, ratio of azithromycin MIC to test compound MIC for erythromycin-resistant Streptococcus pneumoniae A22072 expressing mefA gene
Streptococcus pneumoniae [10] = test: Potency index, ratio of azithromycin MIC to test compound MIC for erythromycin-resistant Streptococcus pneumoniae B1 expressing ermB gene
Streptococcus pneumoniae [11] = test: Potency index, ratio of clarithromycin MIC to test compound MIC for erythromycin-resistant Streptococcus pneumoniae AB11 expressing ermB/mefA genes
Streptococcus pneumoniae [12] = test: Potency index, ratio of clarithromycin MIC to test compound MIC for erythromycin-resistant Streptococcus pneumoniae A22072 expressing mefA gene
Streptococcus pneumoniae [13] = test: Potency index, ratio of azithromycin MIC to test compound MIC for erythromycin-resistant Streptococcus pneumoniae AB11 expressing ermB/mefA genes
Streptococcus pneumoniae [14] = test: Potency index, ratio of clarithromycin MIC to test compound MIC for erythromycin-resistant Streptococcus pneumoniae B1 expressing ermB gene

SMILES	MIC (Streptococcus pneumoniae [1])	MIC (Escherichia coli)	MIC (Streptococcus pneumoniae [2])	MIC (Pseudomonas aeruginosa)	MIC (Staphylococcus aureus [3])	MIC (Bacillus subtilis)	MIC (Streptococcus pyogenes [4])	MIC (Streptococcus pyogenes [5])	MIC [6]	MIC (Streptococcus pneumoniae [7])	MIC (Staphylococcus aureus [8])	Ratio (Streptococcus pneumoniae [9])	Ratio (Streptococcus pneumoniae [10])	Ratio (Streptococcus pneumoniae [11])	Ratio (Streptococcus pneumoniae [12])	Ratio (Streptococcus pneumoniae [13])	Ratio (Streptococcus pneumoniae [14])
CC[C@H]1OC(=O)[C@H](C)[C@@H](OC(=O)Nc2cccc(C)c2)[C@H](C)[C@@H](O[C@@H]2O[C@H](C)C[C@H](N(C)C)[C@H]2O)[C@](C)(O)C[C@@H](C)CN(C)[C@H](C)[C@@H](OC(=O)NCc2ccc(C)cc2)[C@]1(C)O	64 µg/mL (≈ 73.5 µM)	64 µg/mL (≈ 73.5 µM)	16 µg/mL (≈ 18.4 µM)	64 µg/mL (≈ 73.5 µM)	8 µg/mL (≈ 9.18 µM)	8 µg/mL (≈ 9.18 µM)	32 µg/mL (≈ 36.7 µM)	4 µg/mL (≈ 4.59 µM)	4 µg/mL (≈ 4.59 µM)	32 µg/mL (≈ 36.7 µM)	128 µg/mL (≈ 147 µM)						
CC[C@H]1OC(=O)[C@H](C)[C@@H](OC(=O)Nc2cccc(C)c2)[C@H](C)[C@@H](O[C@@H]2O[C@H](C)C[C@H](N(C)C)[C@H]2O)[C@](C)(O)C[C@@H](C)CN(C)[C@H](C)[C@@H](OC(=O)NCc2ccccc2Cl)[C@]1(C)O	8 µg/mL (≈ 8.97 µM)	64 µg/mL (≈ 71.8 µM)	4 µg/mL (≈ 4.49 µM)	64 µg/mL (≈ 71.8 µM)	2 µg/mL (≈ 2.24 µM)	4 µg/mL (≈ 4.49 µM)	32 µg/mL (≈ 35.9 µM)	0.03 µg/mL (≈ 0.0336 µM)	0.25 µg/mL (≈ 0.28 µM)	0.5 µg/mL (≈ 0.561 µM)	64 µg/mL (≈ 71.8 µM)	8	8 - 256	8 - 256	8 - 256	8 - 256	8 - 256
CC[C@H]1OC(=O)[C@H](C)[C@@H](O)[C@H](C)[C@@H](O[C@@H]2O[C@H](C)C[C@H](N(C)C)[C@H]2OC(=O)n2ccnc2)[C@](C)(O)C[C@@H](C)CN(C)[C@H](C)[C@H]2OC(=O)O[C@@]21C	256 µg/mL (≈ 360 µM)	64 µg/mL (≈ 90 µM)	32 µg/mL (≈ 45 µM)	64 µg/mL (≈ 90 µM)	64 µg/mL (≈ 90 µM)	128 µg/mL (≈ 180 µM)	256 µg/mL (≈ 360 µM)	8 µg/mL (≈ 11.3 µM)	32 µg/mL (≈ 45 µM)	128 µg/mL (≈ 180 µM)	128 µg/mL (≈ 180 µM)						
CC[C@H]1OC(=O)[C@H](C)[C@@H](OC(=O)Nc2ccccc2C)[C@H](C)[C@@H](O[C@@H]2O[C@H](C)C[C@H](N(C)C)[C@H]2O)[C@](C)(O)C[C@@H](C)CN(C)[C@H](C)[C@H]2OC(=O)O[C@@]21C	32 µg/mL (≈ 42.7 µM)	64 µg/mL (≈ 85.3 µM)	1 µg/mL (≈ 1.33 µM)	64 µg/mL (≈ 85.3 µM)	4 µg/mL (≈ 5.33 µM)	2 µg/mL (≈ 2.67 µM)	32 µg/mL (≈ 42.7 µM)	0.5 µg/mL (≈ 0.667 µM)	4 µg/mL (≈ 5.33 µM)	4 µg/mL (≈ 5.33 µM)	32 µg/mL (≈ 42.7 µM)			128		256	
CC[C@H]1OC(=O)[C@H](C)[C@@H](OC(=O)Nc2ccccc2)[C@H](C)[C@@H](O[C@@H]2O[C@H](C)C[C@H](N(C)C)[C@H]2O)[C@](C)(O)C[C@@H](C)CN(C)[C@H](C)[C@@H](OC(=O)NCc2ccccc2)[C@]1(C)O	128 µg/mL (≈ 152 µM)	64 µg/mL (≈ 75.9 µM)	2 µg/mL (≈ 2.37 µM)	64 µg/mL (≈ 75.9 µM)	32 µg/mL (≈ 38 µM)	8 µg/mL (≈ 9.49 µM)	64 µg/mL (≈ 75.9 µM)	2 µg/mL (≈ 2.37 µM)	32 µg/mL (≈ 38 µM)	16 µg/mL (≈ 19 µM)	128 µg/mL (≈ 152 µM)						
CC[C@H]1OC(=O)[C@H](C)[C@@H](OC(=O)Nc2cccc(C)c2)[C@H](C)[C@@H](O[C@@H]2O[C@H](C)C[C@H](N(C)C)[C@H]2O)[C@](C)(O)C[C@@H](C)CN(C)[C@H](C)[C@@H](OC(=O)NCc2ccc(OC)cc2)[C@]1(C)O	128 µg/mL (≈ 144 µM)	128 µg/mL (≈ 144 µM)	16 µg/mL (≈ 18 µM)	128 µg/mL (≈ 144 µM)	16 µg/mL (≈ 18 µM)	16 µg/mL (≈ 18 µM)	128 µg/mL (≈ 144 µM)	1 µg/mL (≈ 1.13 µM)	32 µg/mL (≈ 36.1 µM)	8 µg/mL (≈ 9.02 µM)	128 µg/mL (≈ 144 µM)						
CC[C@H]1OC(=O)[C@H](C)[C@@H](OC(=O)Nc2ccccc2C)[C@H](C)[C@@H](O[C@@H]2O[C@H](C)C[C@H](N(C)C)[C@H]2O)[C@](C)(O)C[C@@H](C)CN(C)[C@H](C)[C@@H](OC(=O)NCc2ccccc2)[C@]1(C)O	32 µg/mL (≈ 37.3 µM)	64 µg/mL (≈ 74.7 µM)	2 µg/mL (≈ 2.33 µM)	64 µg/mL (≈ 74.7 µM)	1 µg/mL (≈ 1.17 µM)	2 µg/mL (≈ 2.33 µM)	128 µg/mL (≈ 149 µM)	0.03 µg/mL (≈ 0.035 µM)	0.25 µg/mL (≈ 0.292 µM)	0.25 µg/mL (≈ 0.292 µM)	32 µg/mL (≈ 37.3 µM)	16	8 - 256	8 - 256	8 - 256	8 - 256	8 - 256
CC[C@H]1OC(=O)[C@H](C)[C@@H](O[C@H]2C[C@@](C)(OC)[C@@H](O)[C@H](C)O2)[C@H](C)[C@@H](O[C@@H]2O[C@H](C)C[C@H](N(C)C)[C@H]2O)[C@](C)(O)C[C@@H](C)CN(C)[C@H](C)[C@@H](O)[C@]1(C)O [AZITHROMYCIN]	256 µg/mL (≈ 342 µM)	64 µg/mL (≈ 85.4 µM)	256 µg/mL (≈ 342 µM)	32 µg/mL (≈ 42.7 µM)	0.25 µg/mL (≈ 0.334 µM)	1 µg/mL (≈ 1.34 µM)	256 µg/mL (≈ 342 µM)	0.03 µg/mL (≈ 0.0401 µM)	0.25 µg/mL (≈ 0.334 µM)	4 µg/mL (≈ 5.34 µM)	4 µg/mL (≈ 5.34 µM)						
CC[C@H]1OC(=O)[C@H](C)[C@@H](O[C@H]2C[C@@](C)(OC)[C@@H](O)[C@H](C)O2)[C@H](C)[C@@H](O[C@@H]2O[C@H](C)C[C@H](N(C)C)[C@H]2O)[C@](C)(OC)C[C@@H](C)C(=O)[C@H](C)[C@@H](O)[C@]1(C)O [CLARITHROMYCIN]	256 µg/mL (≈ 342 µM)	32 µg/mL (≈ 42.8 µM)	128 µg/mL (≈ 171 µM)	64 µg/mL (≈ 85.6 µM)	0.25 µg/mL (≈ 0.334 µM)	0.25 µg/mL (≈ 0.334 µM)	256 µg/mL (≈ 342 µM)	0.03 µg/mL (≈ 0.0401 µM)	0.25 µg/mL (≈ 0.334 µM)	2 µg/mL (≈ 2.67 µM)	32 µg/mL (≈ 42.8 µM)						
